Measurements taken from ChEMBL document CHEMBL1151448, “Comparative antianaerobic activities of doripenem determined by MIC and time-kill analysis” (2008).
In brackets after ≈: the same amount, converted by molar mass. Activity calls are given as the source filed them. No cut-off for these calls is given here.

Columns and labels:
Prevotella denticola = test: Antimicrobial activity against beta lactamase-positive Prevotella denticola isolated from intra-abdominal infection and pelvic inflammatory disease patients after 48 hrs by agar dilution method; type: functional
Procedure, shortened: (§1)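 CLSI agar dilution on brucella blood agar supplemented with laked sheep blood, hemin and vitamin K. Inocula of about 1 × 10^5 CFU/spot were applied by Steers replicator, and plates were incubated 48 h at 35°C in an anaerobic glove box. MIC was the concentration giving marked growth reduction versus the anaerobic control plate. QC strains were included each run, and β-lactamase was detected by Cefinase disk.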

Clostridium perfringens [1] = test: Bactericidal activity against Clostridium perfringens isolated from intra-abdominal infection and pelvic inflammatory disease patients assessed as bacterial killing at MIC after 24 hrs by time kill analysis; type: functional
Procedure, shortened: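 Time-kill in prereduced brucella broth with 5% laked horse blood cells, hemin and vitamin K1. […] Viable counts taken at 6, 12, 24 and 48 h, plates incubated 48 h anaerobically. Kill scored as 90%, 99% or 99.9%; 99.9% defines bactericidal.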

Porphyromonas levii = test: Antimicrobial activity against Porphyromonas levii isolated from intra-abdominal infection and pelvic inflammatory disease patients after 48 hrs by agar dilution method; type: functional; procedure, shortened: as §1
Prevotella intermedia [2] = test: Antimicrobial activity against beta lactamase-positive Prevotella intermedia isolated from intra-abdominal infection and pelvic inflammatory disease patients after 48 hrs by time kill analysis; type: functional
Procedure, shortened: (§2)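 The MIC was read by inspecting macrodilution time-kill tubes. Vials held prereduced brucella broth with 5% laked horse blood cells, hemin 5 μg/ml and vitamin K1 1 μg/ml. Final inoculum was 10^6–10^7 CFU/ml, prepared inside the anaerobe chamber. Vials were incubated 48 h at 35°C in a shaking water bath.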

[3] = tested on: Bacteroides thetaiotaomicron; test: Bactericidal activity against beta lactamase-positive Bacteroides thetaiotaomicron isolated from intra-abdominal infection and pelvic inflammatory disease patients assessed as bacterial killing at 2 times MIC after 48 hrs by time kill analysis; type: functional
Procedure, shortened: (§3)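 Macrodilution time-kill in prereduced brucella broth with 5% laked horse blood, hemin 5 μg/ml and vitamin K1 1 μg/ml, at final inoculum 10^6–10^7 CFU/ml. […] Viable counts were taken at 6, 12, 24 and 48 h on plates incubated 48 h anaerobically. 99.9% kill was taken as bactericidal.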

[4] = tested on: Paraclostridium bifermentans; test: Antimicrobial activity against Clostridium bifermentans isolated from intra-abdominal infection and pelvic inflammatory disease patients after 48 hrs by agar dilution method; type: functional; procedure, shortened: as §1
Clostridium cadaveris = test: Antimicrobial activity against Clostridium cadaveris isolated from intra-abdominal infection and pelvic inflammatory disease patients after 48 hrs by agar dilution method; type: functional; procedure, shortened: as §1
Prevotella intermedia [5] = test: Antimicrobial activity against beta lactamase-positive Prevotella intermedia isolated from intra-abdominal infection and pelvic inflammatory disease patients after 48 hrs by agar dilution method; type: functional; procedure, shortened: as §1
Bacteroides fragilis [6] = test: Bactericidal activity against beta lactamase-positive Bacteroides fragilis isolated from intra-abdominal infection and pelvic inflammatory disease patients assessed as bacterial killing at MIC after 24 hrs by time kill analysis; type: functional; procedure, shortened: as §3
[7] = tested on: Peptoniphilus asaccharolyticus; test: Antimicrobial activity against Peptoniphilus asaccharolyticus isolated from intra-abdominal infection and pelvic inflammatory disease patients after 48 hrs by agar dilution method; type: functional; procedure, shortened: as §1
Clostridioides difficile [8] = test: Bactericidal activity against Clostridium difficile isolated from intra-abdominal infection and pelvic inflammatory disease patients assessed as 99.9% bacterial killing at 2 times MIC after 48 hrs by time kill analysis; type: functional, organism-based; procedure, shortened: as §3
Finegoldia magna [9] = test: Bactericidal activity against beta lactamase-positive Finegoldia magna isolated from intra-abdominal infection and pelvic inflammatory disease patients assessed as 99.9% bacterial killing at 2 times MIC after 48 hrs by time kill analysis; type: functional, organism-based; procedure, shortened: as §3
Anaerococcus tetradius = test: Antimicrobial activity against Anaerococcus tetradius isolated from intra-abdominal infection and pelvic inflammatory disease patients after 48 hrs by agar dilution method; type: functional; procedure, shortened: as §1
Bacteroides fragilis [10] = test: Bactericidal activity against beta lactamase-positive Bacteroides fragilis isolated from intra-abdominal infection and pelvic inflammatory disease patients assessed as bacterial killing at 2 times MIC after 48 hrs by time kill analysis; type: functional; procedure, shortened: as §3
Prevotella nigrescens = test: Antimicrobial activity against beta lactamase-positive Prevotella nigrescens isolated from intra-abdominal infection and pelvic inflammatory disease patients after 48 hrs by agar dilution method; type: functional; procedure, shortened: as §1
[11] = tested on: Paeniclostridium sordellii; test: Antimicrobial activity against Clostridium sordellii isolated from intra-abdominal infection and pelvic inflammatory disease patients after 48 hrs by agar dilution method; type: functional; conditions: Paraclostridium sordellii; procedure, shortened: as §1
Clostridioides difficile [12] = test: Antimicrobial activity against Clostridium difficile isolated from intra-abdominal infection and pelvic inflammatory disease patients after 48 hrs by time kill analysis; type: functional
Procedure, shortened: (§4)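 Macrodilution in prereduced brucella broth with 5% laked horse blood cells, 5 μg/ml hemin and 1 μg/ml vitamin K1. Final inoculum 10^6 to 10^7 CFU/ml, prepared inside the anaerobe chamber. Vials incubated 48 h at 35°C in a shaking water bath. MIC read by inspecting the time-kill tubes, alongside an antibiotic-free growth control.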

Prevotella intermedia [13] = test: Bactericidal activity against beta lactamase-positive Prevotella intermedia isolated from intra-abdominal infection and pelvic inflammatory disease patients assessed as bacterial killing at 2 times MIC after 48 hrs by time kill analysis; type: functional
Procedure, shortened: (§5)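 Anaerobic macrodilution time-kill. Inoculum from brucella blood plates, prepared and diluted in prereduced brucella broth inside the anaerobe chamber. Final 10^6 to 10^7 CFU/ml in prereduced brucella broth with 5% laked horse blood cells, 5 μg/ml hemin and 1 μg/ml vitamin K1. […] Shaken at 35°C for 48 h. Viable counts taken at 6, 12, 24 and 48 h. 99.9% kill taken as bactericidal.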

Bacteroides fragilis [14] = test: Antimicrobial activity against beta lactamase-positive Bacteroides fragilis isolated from intra-abdominal infection and pelvic inflammatory disease patients after 48 hrs by agar dilution method; type: functional; procedure, shortened: as §1
Finegoldia magna [15] = test: Antimicrobial activity against Finegoldia magna isolated from intra-abdominal infection and pelvic inflammatory disease patients after 48 hrs by agar dilution method; type: functional; procedure, shortened: as §1
Porphyromonas gingivalis = test: Antimicrobial activity against Porphyromonas gingivalis isolated from intra-abdominal infection and pelvic inflammatory disease patients after 48 hrs by agar dilution method; type: functional; procedure, shortened: as §1
Prevotella intermedia [16] = test: Bactericidal activity against beta lactamase-positive Prevotella intermedia isolated from intra-abdominal infection and pelvic inflammatory disease patients assessed as bacterial killing at MIC after 24 hrs by time kill analysis; type: functional; procedure, shortened: as §5
Finegoldia magna [17] = test: Bactericidal activity against beta lactamase-positive Finegoldia magna isolated from intra-abdominal infection and pelvic inflammatory disease patients assessed as bacterial killing at MIC after 24 hrs by time kill analysis; type: functional; procedure, shortened: as §5
[18] = tested on: Peptostreptococcus anaerobius; test: Antimicrobial activity against Peptostreptococcus anaerobius isolated from intra-abdominal infection and pelvic inflammatory disease patients after 48 hrs by agar dilution method; type: functional; procedure, shortened: as §1
Thomasclavelia ramosa = test: Antimicrobial activity against Clostridium ramosum isolated from intra-abdominal infection and pelvic inflammatory disease patients after 48 hrs by agar dilution method; type: functional; procedure, shortened: as §1
Finegoldia magna [19] = test: Antimicrobial activity against beta lactamase-positive Finegoldia magna isolated from intra-abdominal infection and pelvic inflammatory disease patients after 48 hrs by time kill analysis; type: functional; procedure, shortened: as §2
Clostridium perfringens [20] = test: Antimicrobial activity against Clostridium perfringens isolated from intra-abdominal infection and pelvic inflammatory disease patients after 48 hrs by time kill analysis; type: functional; procedure, shortened: as §4
[21] = tested on: Enterocloster clostridioformis; test: Antimicrobial activity against Clostridium clostridioforme isolated from intra-abdominal infection and pelvic inflammatory disease patients after 48 hrs by agar dilution method; type: functional; procedure, shortened: as §1
Fusobacterium nucleatum = test: Bactericidal activity against beta lactamase-positive Fusobacterium nucleatum isolated from intra-abdominal infection and pelvic inflammatory disease patients assessed as bacterial killing at MIC after 24 hrs by time kill analysis; type: functional; procedure, shortened: as §5

C[C@@H](O)[C@H]1C(=O)N2C(C(=O)O)=C(SCCNC=N)C[C@H]12 [IMIPENEM ANHYDROUS]
MIC50 (Prevotella denticola): 0.03 µg/mL (≈ 0.1 µM)
MIC90 (Prevotella denticola): 0.06 µg/mL (≈ 0.2 µM)
Activity (Clostridium perfringens [1]): 90%
MIC (Porphyromonas levii): ≤ 0.016 µg/mL
MIC (Prevotella intermedia [2]): 0.03 µg/mL (≈ 0.1 µM)
Activity [3]: 99%
MIC [4]: 0.25 µg/mL (≈ 0.835 µM)
MIC (Clostridium cadaveris): 0.125 µg/mL (≈ 0.418 µM)
MIC50 (Prevotella intermedia [5]): 0.03 µg/mL (≈ 0.1 µM)
MIC90 (Prevotella intermedia [5]): 0.125 µg/mL (≈ 0.418 µM)
Activity (Bacteroides fragilis [6]): 90%
MIC [7]: ≤ 0.016 µg/mL
MIC50 [7]: ≤ 0.016 µg/mL
MIC90 [7]: 0.03 µg/mL (≈ 0.1 µM)
Activity (Clostridioides difficile [8]): inactive
Activity (Finegoldia magna [9]): inactive
MIC50 (Anaerococcus tetradius): 0.03 µg/mL (≈ 0.1 µM)
Activity (Bacteroides fragilis [10]): 99%
MIC50 (Prevotella nigrescens): 0.03 µg/mL (≈ 0.1 µM)
MIC90 (Prevotella nigrescens): 0.03 µg/mL (≈ 0.1 µM)
MIC [11]: 0.125 µg/mL (≈ 0.418 µM)
MIC (Clostridioides difficile [12]): 4 µg/mL (≈ 13.4 µM)
Activity (Prevotella intermedia [13]): 99%
MIC50 (Bacteroides fragilis [14]): 0.125 µg/mL (≈ 0.418 µM)
MIC90 (Bacteroides fragilis [14]): 0.25 µg/mL (≈ 0.835 µM)
MIC50 (Finegoldia magna [15]): 0.06 µg/mL (≈ 0.2 µM)
MIC90 (Finegoldia magna [15]): 0.06 µg/mL (≈ 0.2 µM)
MIC (Porphyromonas gingivalis): ≤ 0.016 µg/mL
Activity (Prevotella intermedia [16]): 90%
Activity (Finegoldia magna [17]): 90%
MIC [18]: 0.06 µg/mL (≈ 0.2 µM)
MIC50 [18]: 0.06 µg/mL (≈ 0.2 µM)
MIC90 [18]: 1 µg/mL (≈ 3.34 µM)
MIC (Thomasclavelia ramosa): 0.25 µg/mL (≈ 0.835 µM)
MIC50 (Thomasclavelia ramosa): 0.25 µg/mL (≈ 0.835 µM)
MIC (Finegoldia magna [19]): 0.06 µg/mL (≈ 0.2 µM)
MIC (Clostridium perfringens [20]): 0.06 µg/mL (≈ 0.2 µM)
MIC [21]: 2 µg/mL (≈ 6.68 µM)
Activity (Fusobacterium nucleatum): 90%

C[C@@H](O)[C@H]1C(=O)N2C(C(=O)O)=C(S[C@@H]3CN[C@H](C(=O)N(C)C)C3)[C@H](C)[C@H]12 [MEROPENEM]
MIC50 (Prevotella denticola): 0.06 µg/mL (≈ 0.156 µM)
MIC90 (Prevotella denticola): 0.25 µg/mL (≈ 0.652 µM)
Activity (Clostridium perfringens [1]): 90%
MIC (Porphyromonas levii): ≤ 0.016 µg/mL
MIC (Prevotella intermedia [2]): 0.03 µg/mL (≈ 0.0782 µM)
Activity [3]: 99%
MIC [4]: 0.125 µg/mL (≈ 0.326 µM)
MIC (Clostridium cadaveris): 0.03 µg/mL (≈ 0.0782 µM)
MIC50 (Prevotella intermedia [5]): 0.03 µg/mL (≈ 0.0782 µM)
MIC90 (Prevotella intermedia [5]): 0.125 µg/mL (≈ 0.326 µM)
Activity (Bacteroides fragilis [6]): 90%
MIC [7]: ≤ 0.016 µg/mL
MIC50 [7]: ≤ 0.016 µg/mL
MIC90 [7]: 0.03 µg/mL (≈ 0.0782 µM)
Activity (Clostridioides difficile [8]): inactive
Activity (Finegoldia magna [9]): inactive
MIC (Anaerococcus tetradius): 0.03 µg/mL (≈ 0.0782 µM)
MIC50 (Anaerococcus tetradius): 0.03 µg/mL (≈ 0.0782 µM)
Activity (Bacteroides fragilis [10]): 99%
MIC50 (Prevotella nigrescens): 0.03 µg/mL (≈ 0.0782 µM)
MIC90 (Prevotella nigrescens): 0.06 µg/mL (≈ 0.156 µM)
MIC [11]: 0.06 µg/mL (≈ 0.156 µM)
MIC (Clostridioides difficile [12]): 1 µg/mL (≈ 2.61 µM)
Activity (Prevotella intermedia [13]): 99%
MIC50 (Bacteroides fragilis [14]): 0.125 µg/mL (≈ 0.326 µM)
MIC90 (Bacteroides fragilis [14]): 1 µg/mL (≈ 2.61 µM)
MIC (Finegoldia magna [15]): 0.06 µg/mL (≈ 0.156 µM)
MIC50 (Finegoldia magna [15]): 0.06 µg/mL (≈ 0.156 µM)
MIC90 (Finegoldia magna [15]): 0.125 µg/mL (≈ 0.326 µM)
MIC (Porphyromonas gingivalis): ≤ 0.016 µg/mL
Activity (Prevotella intermedia [16]): 90%
Activity (Finegoldia magna [17]): 90%
MIC [18]: 0.25 µg/mL (≈ 0.652 µM)
MIC50 [18]: 0.25 µg/mL (≈ 0.652 µM)
MIC90 [18]: 2 µg/mL (≈ 5.22 µM)
MIC50 (Thomasclavelia ramosa): 1 µg/mL (≈ 2.61 µM)
MIC (Finegoldia magna [19]): 0.06 µg/mL (≈ 0.156 µM)
MIC (Clostridium perfringens [20]): 0.03 µg/mL (≈ 0.0782 µM)
MIC [21]: 1 µg/mL (≈ 2.61 µM)
Activity (Fusobacterium nucleatum): 90%
